Source: ChEMBL document CHEMBL1141447, “Nitrogen-containing verticillene diterpenoids from the Taiwanese soft coral Cespitularia taeniata” (2007)
Values after ≈ are worked out from the molar mass of the structure shown. Active and inactive are the calls of the source. The rule behind the calls is not given here.

Experiments:
[1] = test system: Staphylococcus aureus; assay: Antimicrobial activity against Staphylococcus aureus 209P; type: functional, organism-based
[2] = test system: L1210; assay: Cytotoxicity against mouse L1210 cells at 5.1 ug/ml after 48 hrs; type: functional, cell-based
Method in brief: (§1)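 KB (human oral epidermoid carcinoma) or L1210 (mouse leukemia) cells were incubated at 37 °C for 48 h in medium with graded concentrations of compound, dissolved in 0.6% Me2SO. IC50 was read from a plot of log concentration against growth rate of the treated cells.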

[3] = test system: Trichophyton benhamiae; assay: Antimicrobial activity against Trichophyton mentagrophytes; type: functional, Arthroderma benhamiae
[4] = test system: KB; assay: Cytotoxicity against human KB cells at 3.7 ug/ml after 48 hrs; type: functional, cell-based; method in brief: as §1
[5] = test system: Micrococcus luteus; assay: Antimicrobial activity against Micrococcus luteus IFM2066; type: functional
[6] = test system: Cryptococcus neoformans; assay: Antimicrobial activity against Cryptococcus neoformans IFM46914; type: functional
[7] = test system: Trichophyton benhamiae; assay: Antimicrobial activity against Trichophyton mentagrophytes IFM45110; type: functional, Arthroderma benhamiae

MIC [3] [µg/mL]	MIC [5] [µg/mL]	MIC [6] [µg/mL]	MIC [7] [µg/mL]	SMILES	Activity [1]	Activity [2]	Activity [4]
4.16 (≈ 11.6 µM)				C=C1CC[C@@H]2CCC3=C([C@@H](C/C(C)=C/[C@@H](OC(C)=O)C1)NC3=O)C2(C)C [CESPITULACTAM E]	inactive	inactive	inactive
	4.16 (≈ 9.55 µM)	4.16 (≈ 9.55 µM)		C=C1CC[C@@H]2CC[C@@H]3C(=O)N(CCc4ccc(O)cc4)C(=C3C2(C)C)C/C(C)=C/[C@@H](O)C1 [CESPITULACTAM K]	inactive	Active	Active
4.16 (≈ 9.07 µM)	4.16 (≈ 9.07 µM)	4.16 (≈ 9.07 µM)		C=C1CC[C@@H]2CCC3=C([C@@H](C/C(C)=C/[C@@H](O)C1)N(CCc1c[nH]c4ccccc14)C3=O)C2(C)C [CESPITULACTAM J]	inactive	inactive	inactive
			2.08 (≈ 5.79 µM)	C=C1CC[C@@H]2CCC3=C(C2(C)C)[C@@](O)(C/C(C)=C/[C@@H](O)C1)N(CC)C3=O [CESPITULACTAM G]	inactive	inactive	inactive

The remaining lines, values behind:

SMILES	MIC [3] [µg/mL]	MIC [5] [µg/mL]	MIC [6] [µg/mL]	MIC [7] [µg/mL]	Activity [1]	Activity [2]	Activity [4]
C=C1CC[C@@H]2CCC3=C(C2(C)C)[C@@](O)(C/C(C)=C/[C@@H](O)C1)NC3=O					inactive	inactive	inactive
C=C1CC[C@@H]2CCC3C(=O)N/C(=C/C(C)CC(=O)C1)C3(O)C2(C)C (stereo partly drawn)			4.16 (≈ 12.6 µM)		inactive	inactive	inactive
C=C1CC[C@@H]2CCC3=C([C@@H](C/C(C)=C/[C@@H](O)C1)N(C)C3=O)C2(C)C					inactive	inactive	inactive
C=C1CC[C@@H]2CCC3=C([C@@H](C/C(C)=C/[C@@H](O)C1)NC3=O)C2(C)C [CESPITULACTAM D]		4.16 (≈ 13.2 µM)			inactive	inactive	inactive
